Series [1] deals with SF-295. The series can be described thus: Induction of oxidative stress in human SF295 cells assessed as total intracellular thiol levels at 5 uM treated 24 hrs post NAC addition measured after 24 hrs by spectrophotometric analysis (reference value: 4.51 +/- 0.83 microg/mg). The series is classed as functional. In a few lines:
(§1)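 Cells were pretreated 24 h with 5 mM NAC, then exposed 24 h to test compound at 5 µM. Controls received 0.1% DMSO. Extracts were prepared by sonication and HClO4 precipitation, then neutralized with KOH. Total glutathione was read by DTNB/glutathione reductase/NADPH rate at 412 nm. GSSG was measured after 4-vinylpyridine (0.1%, 1 h, RT) and GSH derived by difference. Values are normalized to protein, triplicates, three independent runs.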

For series [2], the system named is L929. The series can be described thus: Induction of oxidative stress in mouse L929 cells assessed as total GSH levels at 5 uM after 24 hrs by spectrophotometric analysis (reference value: 3.76 +/- 0.51 microg/mg). Particulars: l929, 24 h. The series is classed as cell-based.
Series [3] deals with SF-295. The series can be described thus: Induction of oxidative stress in human SF295 cells assessed as total GSSG levels at 5 uM treated 24 hrs post NAC addition measured after 24 hrs by spectrophotometric analysis (reference value: 1.31 +/- 0.55 microg/mg). It counts as functional. In a few lines:
as §1

Series [4] in a line: Selective index, ratio of IC50 for chinese hamster V79 cells to IC50 for human SF295 cells. A digest of the protocol:
(§2)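 Selectivity index is the ratio of the IC50 in a non-cancer murine line (V79 or L929) to the IC50 in the cancer line. […] MTT was 0.5 mg/mL for 3 h, formazan dissolved in DMSO and read at 595 nm as % of control. IC50s were derived by nonlinear regression; triplicate, at least three repeats.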

Series [5] concerns PC-3. The series can be described thus: Induction of lipid peroxidation in human PC3 cells assessed as increase in MDA levels at 2.5 to 10 uM after 24 hrs in absence of NAC by TBARS assay. The series is classed as functional, cell-based. In a few lines: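 TBARS: cells were exposed 24 h, with or without 24 h prior 5 mM NAC, and lysed in Tris-HCl. Lysate was heated with TCA/0.25 M HCl and 6.7 mg/mL TBA for 15 min at 100 °C, centrifuged, and read at 532 nm. Hydrolyzed tetramethoxypropane served as standard, with values normalized to protein. H2O2 (10 µM) was the positive control. Three independent experiments in triplicate; ANOVA/Tukey.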

A short description of series [6]: Selectivity index, ratio of IC50 for mouse L929 cells to IC50 for human SF295 cells. The series is classed as functional. A digest of the protocol: as §2
Series [7] relates to PC-3. The series can be described thus: Induction of oxidative stress in human PC3 cells assessed as GSH to GSSG ratio at 5 uM after 24 hrs by spectrophotometric analysis (reference value: 2.69 +/- 0.21 microg/mg). The series is classed as functional.
The subject of series [8] is L929. The series can be described thus: Induction of oxidative stress in mouse L929 cells assessed as GSH to GSSG ratio at 5 uM treated 24 hrs post NAC addition measured after 24 hrs by spectrophotometric analysis (reference value: 3.55 +/- 0.51 microg/mg). Particulars: l929, 24 h. The series is classed as cell-based. In a few lines: as §1
Series [9] relates to PC-3. The series can be described thus: Antiproliferative activity against human PC3 cells after 72 hrs by MTT assay. The series is classed as functional, cell-based. Particulars: PC-3, 72 h. A digest of the protocol:
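MTT reduction: cancer lines plated at 0.7×10^5 to 0.3×10^6 cells/well, V79 and L929 fibroblasts at 0.5×10^5 cells/well. Compounds in DMSO (0.1%) were given for 24 h at 0.04–40.92 µM or 72 h at 0.04–8.19 µM. Fresh medium with 0.5 mg/mL MTT was added for 3 h, then formazan was dissolved in DMSO and read at 595 nm as % of control. IC50 came from nonlinear regression with 95% CI. Doxorubicin (0.001–1.06 µM) was the positive control. Triplicate, ≥3 repeats.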
For orientation: Tetrazolium dyes change colour on reduction, which living cells bring about.

Active and inactive are the calls of the source. The calls are words filed in the database; no cut-off is given here.

For `CC1(C)OC2=C(C(=O)C(=O)c3ccccc32)C1n1cc(CNC2=[N+]3C(=C(c4ccccc4)c4ccc(Cl)n4[B-]3(F)F)C=C2)nn1` (centres undefined), the Activity is 4.72 µg/mg in [1]; 1.15 µg/mg in [2]; 1.21 µg/mg in [3]; 0.37 µg/mg in series [7]; 3.08 µg/mg in series [8]. The figures for the Ratio IC50 in series [4] and in [6] were 2.3 and 3, respectively. In series [5], the result was Active. Also, the midpoint of inhibition in [9], the IC50, lay at 380 nM.

In general, IC50 refers to the concentration that gives 50% inhibition. A low value points to inhibition by little substance.

The values are drawn from ChEMBL document CHEMBL4043182, “On the synthesis of quinone-based BODIPY hybrids: New insights on antitumor activity and mechanism of action in cancer cells” (Bioorg Med Chem Lett, 2017).
